Measured values from PMC5260928 (Bioorganic & medicinal chemistry, 2016).

How the values were obtained:
HIV-1 Ba-L and IIIB = test: Virus-cell fusion; assay type: cell-based; conditions: for activity against VCF: result in words; for IC50: Human immunodeficiency virus 1, BAL|IIIB, read-out: IC50 against VCF
Outline: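 MAGI-CCR5 cells, 10,000 per well, grown overnight in DMEM with 10% FBS. Medium replaced with test compound at 6 dilutions, each in triplicate. HIV-1 Ba-L (CCR5-tropic) or IIIB (CXCR4-tropic) added at ~10 TCID50/well. Assay run at 2% serum and incubated 48 h. Read-out is Tat-induced β-Gal expression by chemiluminescence.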

[1] = biological target: gp41 hydrophobic pocket (Fe(envC)3) (Human immunodeficiency virus type 1 group M subtype B, UniProt P04578); test: Surface plasmon resonance; assay type: binding, HIV-1; conditions: for kd: SPR 1:1 binding kinetic analysis, RUmax fixed; for kd1 / kd2: bivalent binding model
HIV-1 Ba-L = test: CCR5-tropic MAGI antiviral assay; assay type: cell-based; conditions: Ba-L virus
HIV-1 IIIB = test: CXCR4-tropic MAGI antiviral assay; assay type: cell-based; conditions: IIIB virus
[2] = biological target: gp41 hydrophobic pocket (Fe(env2.0)3) (Human immunodeficiency virus type 1 group M subtype B, UniProt P04578); test: Fluorescence competitive binding assay for the hydrophobic pocket, Fe; set-up: species or system HIV-1; conditions: for Ki: Inhibition constant KI, dimers, 1:1 binding model with Rt = 7.2 µM, poor fit; for improvement (reduction) of KI over the respective monomer: compared with monomers 3 and 4
HXB2 Env = conditions: read-out: IC50 CCF; cell-cell fusion, three-subunit peptidomimetics; cited from earlier work

In the case of `Nc1ccc(C(=O)N[C@@H](Cc2c[nH]c3ccccc23)C(=O)O)cc1OCCc1c[nH]c2ccccc12` [Compound 3, H2N-[Trp]-Trp-OH], the “activity against VCF” value (HIV-1 Ba-L and IIIB) is reported as “ineffective” and the kd [1] is reported as 0.834 s⁻¹.
In the case of `Nc1ccc(C(=O)N[C@@H](Cc2c[nH]c3ccccc23)C(=O)O)cc1OCc1ccc(Cl)cc1` [Compound 4, H2N-[Phe4Cl]-Trp-OH], the “activity against VCF” value (HIV-1 Ba-L and IIIB) is reported as “ineffective” and the kd [1] is reported as 0.820 s⁻¹.
With `O=C(CCC(=O)Nc1ccc(C(=O)N[C@@H](Cc2c[nH]c3ccccc23)C(=O)O)cc1OCCc1c[nH]c2ccccc12)NCCOCCOCCOCCNC(=O)CCC(=O)Nc1ccc(C(=O)N[C@@H](Cc2c[nH]c3ccccc23)C(=O)O)cc1OCCc1c[nH]c2ccccc12` [Compound 7] the IC50 (HIV-1 Ba-L and IIIB) was 3 to 5 µM, the “residual fusion activity at plateau of antiviral activity” value (HIV-1 Ba-L) was ~ 20% and the “residual fusion activity at plateau of antiviral activity” value (HIV-1 IIIB) was ~ 6%. For the same compound, the kd [1] was 0.060 s⁻¹, the kd1 [1] was 0.0869 s⁻¹ and the kd2 [1] was 0.0145 s⁻¹. It also gave a Ki [2] of 1 µM.
`O=C(CCC(=O)Nc1ccc(C(=O)N[C@@H](Cc2c[nH]c3ccccc23)C(=O)O)cc1OCc1ccc(Cl)cc1)NCCOCCOCCOCCNC(=O)CCC(=O)Nc1ccc(C(=O)N[C@@H](Cc2c[nH]c3ccccc23)C(=O)O)cc1OCc1ccc(Cl)cc1` [Compound 8] gave an IC50 (HIV-1 Ba-L and IIIB) of 3 to 5 µM, a kd [1] of 0.037 s⁻¹ and a kd1 [1] of 0.0638 s⁻¹. For the same compound, the kd2 [1] was 0.0033 s⁻¹ and the Ki [2] was 5.3 µM.
In the case of `O=C(CCc1c[nH]c2ccccc12)NCCCCCC(=O)Nc1ccc(C(=O)N[C@@H](Cc2c[nH]c3ccccc23)C(=O)O)cc1OCCc1c[nH]c2ccccc12` [Compound 10], the IC50 (HIV-1 Ba-L and IIIB) is reported as 13 to 17 µM, the kd [1] is reported as 0.093 s⁻¹ and the “improvement (reduction) of KI over the respective monomer” value [2] is reported as 6 fold.
With `O=C(CCc1c[nH]c2ccccc12)NCCCCCC(=O)Nc1ccc(C(=O)N[C@@H](Cc2c[nH]c3ccccc23)C(=O)O)cc1OCc1ccc(Cl)cc1` [Compound 11] the IC50 (HIV-1 Ba-L and IIIB) was 13 to 17 µM, the kd [1] was 0.186 s⁻¹ and the “improvement (reduction) of KI over the respective monomer” value [2] was 6 fold.
For H2N-Asn-[Trp]-Trp-COOH, the IC50 (HXB2 Env) is listed as 6 µM.
In the case of H2N-Trp-[Trp]-Leu-COOH, the IC50 (HXB2 Env) is given as 5 µM.
